Measurements taken from ChEMBL document CHEMBL1133365, “Synthesis and class III type antiarrhythmic activity of 4-aroyl (and aryl)-l-aralkylpiperazines” (2000).

Experiments:
Mustela putorius furo [1] = organism: Mustela putorius furo; assay: Peak isometric tension during the basic stimulus trains (S1) during control and compound induced tension, expressed as percent control.; format: functional
Outline: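 Same preparation: buffer pH 7.3, 5% CO2/95% O2, 37 °C, timolol 0.1 mM, 3 msec constant-current stimulation. Isometric force was recorded, and peak tension was taken during the basic S1 stimulus trains. Readings were made at steady state, about 15 min after each concentration. The change is expressed as percent of control.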

Mustela putorius furo [2] = organism: Mustela putorius furo; assay: Dose required to produce 20% increase in effective refractory period in male ferret.; format: functional
Outline: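 Isolated tissue in buffer (mM: KCl 4, MgCl2 1.0, NaHCO3 25, KH2PO4 1.2, CaCl2 2, dextrose 11), pH 7.3, gassed 5% CO2/95% O2, 37 °C. Timolol 0.1 mM present. Stimulated with 3 msec constant-current pulses. Duplicate control readings, then each concentration read at steady state (~15 min). EC20 is the mean dose giving a 20% rise in ERP, in μM.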

Compound: O=C(c1ccc([N+](=O)[O-])cc1)N1CCNCC1
- Tension (Mustela putorius furo [1]): -33%
- EC20 (Mustela putorius furo [2]): 20000 nM

Compound: CS(=O)(=O)Nc1ccc(C(=O)N2CCN(CCc3ccccc3)CC2)cc1
- Tension (Mustela putorius furo [1]): 5%
- EC20 (Mustela putorius furo [2]): 680 nM

Compound: O=[N+]([O-])c1ccc(CCN2CCN(c3ccc([N+](=O)[O-])cn3)CC2)cc1
- Tension (Mustela putorius furo [1]): -21%
- EC20 (Mustela putorius furo [2]): 1300 nM

Compound: O=[N+]([O-])c1ccc(OCCN2CCN(c3ccc([N+](=O)[O-])cc3)CC2)cc1
- Tension (Mustela putorius furo [1]): -27%
- EC20 (Mustela putorius furo [2]): 350 nM

Compound: CS(=O)(=O)Nc1ccc(CCN2CCN(c3ccncc3)CC2)cc1
- Tension (Mustela putorius furo [1]): 2%
- EC20 (Mustela putorius furo [2]): 220 nM

Compound: O=[N+]([O-])c1ccc(CCN2CCN(c3ccc([N+](=O)[O-])cc3)CC2)cc1
- Tension (Mustela putorius furo [1]): 5%
- EC20 (Mustela putorius furo [2]): 30 nM

Compound: CC(C)NCC(O)c1ccc(NS(C)(=O)=O)cc1 (centres undefined) [SOTALOL]
- Tension (Mustela putorius furo [1]): -13%
- EC20 (Mustela putorius furo [2]): 3500 nM

Compound: O=C(c1ccncc1)N1CCN(CCc2ccc([N+](=O)[O-])cc2)CC1
- Tension (Mustela putorius furo [1]): 19%
- EC20 (Mustela putorius furo [2]): 1000 nM

Compound: CS(=O)(=O)Nc1ccc(OCCN2CCN(C(=O)c3ccc(NS(C)(=O)=O)cc3)CC2)cc1
- Tension (Mustela putorius furo [1]): -13%
- EC20 (Mustela putorius furo [2]): 15000 nM

Compound: O=[N+]([O-])c1ccc(CCN2CCC(c3ccc([N+](=O)[O-])cc3)CC2)cc1
- Tension (Mustela putorius furo [1]): 0%
- EC20 (Mustela putorius furo [2]): 300 nM

Compound: Cc1cccc(CCN2CCC(C(=O)c3ccc(NS(C)(=O)=O)cc3)CC2)n1
- Tension (Mustela putorius furo [1]): 9%
- EC20 (Mustela putorius furo [2]): 20 nM

Compound: Nc1ccc(CCN2CCN(c3ccncc3)CC2)cc1
- Tension (Mustela putorius furo [1]): 9%
- EC20 (Mustela putorius furo [2]): 15000 nM

Compound: O=C(c1ccc([N+](=O)[O-])cc1)N1CCN(CCc2ccc([N+](=O)[O-])s2)CC1
- Tension (Mustela putorius furo [1]): -17%
- EC20 (Mustela putorius furo [2]): 10 nM

Compound: Nc1ccc(CCN2CCN(C(=O)c3ccc([N+](=O)[O-])cc3)CC2)cc1
- Tension (Mustela putorius furo [1]): -14%
- EC20 (Mustela putorius furo [2]): 1400 nM

Compound: Nc1ccc(CCN2CCN(c3ccc(N)cc3)CC2)cc1
- Tension (Mustela putorius furo [1]): -53%
- EC20 (Mustela putorius furo [2]): >100000 nM

Compound: Nc1ccc(CCN2CCC(c3ccc(N)cc3)CC2)cc1
- Tension (Mustela putorius furo [1]): 15%
- EC20 (Mustela putorius furo [2]): 2000 nM

Compound: CN(CCOc1ccc(NS(C)(=O)=O)cc1)CCc1ccc(NS(C)(=O)=O)cc1 [DOFETILIDE]
- Tension (Mustela putorius furo [1]): 5%
- EC20 (Mustela putorius furo [2]): 15 nM

Compound: Nc1ccc(OCCN2CCN(c3ccc(N)cc3)CC2)cc1
- Tension (Mustela putorius furo [1]): -43%
- EC20 (Mustela putorius furo [2]): >100000 nM

Compound: CS(=O)(=O)Nc1ccc(CCN2CCN(C(=O)c3ccc([N+](=O)[O-])cc3)CC2)cc1
- Tension (Mustela putorius furo [1]): 13%
- EC20 (Mustela putorius furo [2]): 160 nM

Compound: CS(=O)(=O)Nc1ccc(CCN2CCN(C(=O)c3ccc(NS(C)(=O)=O)cc3)CC2)cc1
- Tension (Mustela putorius furo [1]): 1%
- EC20 (Mustela putorius furo [2]): 2000 nM

Compound: O=C(c1ccc([N+](=O)[O-])cc1)N1CCN(C(=O)c2ccc([N+](=O)[O-])cc2)CC1
- Tension (Mustela putorius furo [1]): -6%
- EC20 (Mustela putorius furo [2]): 7000 nM

Compound: CS(=O)(=O)Nc1ccc(C(=O)N2CCN(CCc3ccc([N+](=O)[O-])cc3)CC2)cc1
- Tension (Mustela putorius furo [1]): 1%
- EC20 (Mustela putorius furo [2]): 60 nM

Compound: O=C(c1ccccc1)N1CCN(CCc2ccc([N+](=O)[O-])cc2)CC1
- Tension (Mustela putorius furo [1]): -7%
- EC20 (Mustela putorius furo [2]): 140 nM

Compound: O=C(c1ccc([N+](=O)[O-])cc1)N1CCN(Cc2ccc([N+](=O)[O-])cc2)CC1
- Tension (Mustela putorius furo [1]): -44%
- EC20 (Mustela putorius furo [2]): 3500 nM

Compound: O=[N+]([O-])c1ccc(CCN2CCN(S(=O)(=O)c3ccc([N+](=O)[O-])cc3)CC2)cc1
- Tension (Mustela putorius furo [1]): -24%
- EC20 (Mustela putorius furo [2]): 1000 nM

Compound: O=C(c1ccc([N+](=O)[O-])cc1)N1CCN(CCc2ccc([N+](=O)[O-])cc2)CC1
- Tension (Mustela putorius furo [1]): -3%
- EC20 (Mustela putorius furo [2]): 3 nM

Compound: O=C(c1ccc([N+](=O)[O-])cc1)N1CCN(CCc2ccccc2)CC1
- Tension (Mustela putorius furo [1]): -8%
- EC20 (Mustela putorius furo [2]): 160 nM

Compound: O=C(c1ccc(Cl)cc1)C1CCN(CCc2ccc([N+](=O)[O-])cc2)CC1
- Tension (Mustela putorius furo [1]): -4%
- EC20 (Mustela putorius furo [2]): 300 nM

Compound: O=C(c1ccc([N+](=O)[O-])s1)N1CCN(CCc2ccc([N+](=O)[O-])cc2)CC1
- Tension (Mustela putorius furo [1]): 0%
- EC20 (Mustela putorius furo [2]): 12 nM

Compound: O=[N+]([O-])c1ccc(CCN2CCN(c3ccncc3)CC2)cc1
- Tension (Mustela putorius furo [1]): 8%
- EC20 (Mustela putorius furo [2]): 30 nM

Compound: O=[N+]([O-])c1ccc(N2CCN(CCc3ccccc3)CC2)cc1
- Tension (Mustela putorius furo [1]): -6%
- EC20 (Mustela putorius furo [2]): 500 nM

Compound: O=C(CN1CCN(C(=O)c2ccc([N+](=O)[O-])cc2)CC1)Nc1ccc([N+](=O)[O-])cc1
- Tension (Mustela putorius furo [1]): 5%
- EC20 (Mustela putorius furo [2]): 35 nM

Compound: O=C(c1ccc([N+](=O)[O-])o1)N1CCN(CCc2ccc([N+](=O)[O-])cc2)CC1
- Tension (Mustela putorius furo [1]): -2%
- EC20 (Mustela putorius furo [2]): 140 nM

Compound: O=[N+]([O-])c1ccc(CCN2CCN(c3ccccc3)CC2)cc1
- Tension (Mustela putorius furo [1]): 10%
- EC20 (Mustela putorius furo [2]): 800 nM

Compound: O=C(c1cccc([N+](=O)[O-])c1)N1CCN(CCc2ccc([N+](=O)[O-])cc2)CC1
- Tension (Mustela putorius furo [1]): -7%
- EC20 (Mustela putorius furo [2]): 270 nM

Compound: CS(=O)(=O)Nc1ccc(C(=O)N2CCN(CCOc3ccc(N(S(C)(=O)=O)S(C)(=O)=O)cc3)CC2)cc1
- Tension (Mustela putorius furo [1]): -14%
- EC20 (Mustela putorius furo [2]): 25000 nM

Compound: O=C(c1ccc([N+](=O)[O-])cc1)N1CCN(CCOc2ccc([N+](=O)[O-])cc2)CC1
- Tension (Mustela putorius furo [1]): 0%
- EC20 (Mustela putorius furo [2]): 60 nM
